Tests used:
[1] = tested on: 786-0; experiment: Antiproliferative activity against human 786-0 cells assessed as inhibition of cell growth at 30 uM measured after 3 to 4 days by MTT assay relative to control; assay type: functional; conditions: time 3-4 day
Outline: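 786-O cells (RPMI, 10% FCS) seeded at 5000 per well and left overnight. Compound was added at a single 30 µM concentration in 1% FCS medium (DMSO max. 0.2%). Cells grew 3–4 days at 37 °C, 5% CO₂, with no medium change, and were read by MTT. Percent inhibition is the mean of duplicates that differed by ≤10%.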

[2] = tested on: 786-0; experiment: Induction of cell death in human 786-0 cells assessed as cell viability measured after 11 hrs by CellCyteX live-cell microscopy analysis; assay type: functional, cell-based; conditions: dose 10-20 µM
Outline: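 786-O cells seeded at 3×10³ per well and grown 24 h. Compound was then added in culture medium containing 125 nM Cytotox Green, at 0.2% (v/v) final DMSO, and kept at 37 °C in 5% CO₂. Green fluorescence images of dead cells were taken every 3 h by live-cell microscopy and normalized to the DMSO control. Results are representative of three independent measurements.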

[3] = target: CDC7/DBF4 (Cell division cycle 7-related protein kinase/Activator of S phase kinase) (Homo sapiens) (UniProt Q9UBU7+O00311); experiment: Inhibition of human recombinant GST tagged CDC7/DBF4 expressed in Baculovirus expression system at 2 uM by Eurofins kinase assay relative to control
[4] = species: Homo sapiens; experiment: Inhibition of human recombinant GST tagged CDK1/cyclin B expressed in insect cells at 2 uM by Eurofins kinase assay relative to control
[5] = target: Serine/threonine-protein kinase Chk1 (Homo sapiens) (UniProt O14757); experiment: Inhibition of human recombinant CHK1 at 2 uM by Eurofins kinase assay relative to control
Chain of Serine/threonine-protein kinase Chk1 (Homo sapiens) (O14757 whole entry): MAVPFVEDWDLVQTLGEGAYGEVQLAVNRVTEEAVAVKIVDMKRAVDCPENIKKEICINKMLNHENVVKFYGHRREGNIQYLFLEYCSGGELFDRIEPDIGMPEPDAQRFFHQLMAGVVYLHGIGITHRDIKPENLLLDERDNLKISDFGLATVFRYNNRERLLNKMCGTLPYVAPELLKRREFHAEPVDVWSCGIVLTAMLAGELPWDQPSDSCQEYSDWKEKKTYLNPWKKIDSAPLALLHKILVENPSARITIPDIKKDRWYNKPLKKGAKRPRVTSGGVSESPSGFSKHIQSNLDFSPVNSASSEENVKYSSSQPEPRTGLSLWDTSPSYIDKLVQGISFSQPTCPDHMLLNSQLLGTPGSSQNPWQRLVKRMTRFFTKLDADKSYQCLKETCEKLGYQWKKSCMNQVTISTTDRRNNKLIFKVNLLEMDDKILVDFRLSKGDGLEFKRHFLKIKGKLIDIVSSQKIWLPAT

[6] = target: Dual specificity protein kinase CLK4 (Homo sapiens) (UniProt Q9HAZ1); experiment: Inhibition of human recombinant CLK4 at 2 uM by Eurofins kinase assay relative to control
[7] = target: Casein kinase I isoform gamma-1 (Homo sapiens) (UniProt Q9HCP0); experiment: Inhibition of human recombinant GST tagged CSNK1G1 expressed in insect cells at 2 uM by Eurofins kinase assay relative to control
[8] = target: Dual specificity tyrosine-phosphorylation-regulated kinase 1A (Homo sapiens) (UniProt Q13627); experiment: Inhibition of human DYRK1A at 2 uM by Eurofins kinase assay relative to control
[9] = target: Dual specificity tyrosine-phosphorylation-regulated kinase 2 (Homo sapiens) (UniProt Q92630); experiment: Inhibition of human DYRK2 at 2 uM by Eurofins kinase assay relative to control
Chain of Dual specificity tyrosine-phosphorylation-regulated kinase 2 (Homo sapiens) (Q92630 whole entry): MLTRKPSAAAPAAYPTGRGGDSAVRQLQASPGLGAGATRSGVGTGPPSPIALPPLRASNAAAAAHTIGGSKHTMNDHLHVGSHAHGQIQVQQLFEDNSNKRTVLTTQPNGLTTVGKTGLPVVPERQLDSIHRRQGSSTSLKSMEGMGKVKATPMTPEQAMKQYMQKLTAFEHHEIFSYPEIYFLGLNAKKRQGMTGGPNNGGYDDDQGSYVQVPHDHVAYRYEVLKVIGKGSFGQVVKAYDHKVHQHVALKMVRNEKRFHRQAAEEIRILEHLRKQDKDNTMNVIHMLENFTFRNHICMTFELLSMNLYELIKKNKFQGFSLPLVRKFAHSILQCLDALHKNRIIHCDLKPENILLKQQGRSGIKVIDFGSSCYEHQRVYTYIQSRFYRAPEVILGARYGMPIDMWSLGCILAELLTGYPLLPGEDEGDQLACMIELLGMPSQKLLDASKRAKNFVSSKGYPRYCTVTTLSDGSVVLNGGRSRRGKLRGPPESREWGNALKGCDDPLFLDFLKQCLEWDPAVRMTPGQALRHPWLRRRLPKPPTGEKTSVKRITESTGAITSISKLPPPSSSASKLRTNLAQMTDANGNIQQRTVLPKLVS

[10] = target: Vascular endothelial growth factor receptor 3 (Homo sapiens) (UniProt P35916); experiment: Inhibition of human recombinant FLT4 at 2 uM by Eurofins kinase assay relative to control
Chain of Vascular endothelial growth factor receptor 3 (Homo sapiens) (P35916 whole entry): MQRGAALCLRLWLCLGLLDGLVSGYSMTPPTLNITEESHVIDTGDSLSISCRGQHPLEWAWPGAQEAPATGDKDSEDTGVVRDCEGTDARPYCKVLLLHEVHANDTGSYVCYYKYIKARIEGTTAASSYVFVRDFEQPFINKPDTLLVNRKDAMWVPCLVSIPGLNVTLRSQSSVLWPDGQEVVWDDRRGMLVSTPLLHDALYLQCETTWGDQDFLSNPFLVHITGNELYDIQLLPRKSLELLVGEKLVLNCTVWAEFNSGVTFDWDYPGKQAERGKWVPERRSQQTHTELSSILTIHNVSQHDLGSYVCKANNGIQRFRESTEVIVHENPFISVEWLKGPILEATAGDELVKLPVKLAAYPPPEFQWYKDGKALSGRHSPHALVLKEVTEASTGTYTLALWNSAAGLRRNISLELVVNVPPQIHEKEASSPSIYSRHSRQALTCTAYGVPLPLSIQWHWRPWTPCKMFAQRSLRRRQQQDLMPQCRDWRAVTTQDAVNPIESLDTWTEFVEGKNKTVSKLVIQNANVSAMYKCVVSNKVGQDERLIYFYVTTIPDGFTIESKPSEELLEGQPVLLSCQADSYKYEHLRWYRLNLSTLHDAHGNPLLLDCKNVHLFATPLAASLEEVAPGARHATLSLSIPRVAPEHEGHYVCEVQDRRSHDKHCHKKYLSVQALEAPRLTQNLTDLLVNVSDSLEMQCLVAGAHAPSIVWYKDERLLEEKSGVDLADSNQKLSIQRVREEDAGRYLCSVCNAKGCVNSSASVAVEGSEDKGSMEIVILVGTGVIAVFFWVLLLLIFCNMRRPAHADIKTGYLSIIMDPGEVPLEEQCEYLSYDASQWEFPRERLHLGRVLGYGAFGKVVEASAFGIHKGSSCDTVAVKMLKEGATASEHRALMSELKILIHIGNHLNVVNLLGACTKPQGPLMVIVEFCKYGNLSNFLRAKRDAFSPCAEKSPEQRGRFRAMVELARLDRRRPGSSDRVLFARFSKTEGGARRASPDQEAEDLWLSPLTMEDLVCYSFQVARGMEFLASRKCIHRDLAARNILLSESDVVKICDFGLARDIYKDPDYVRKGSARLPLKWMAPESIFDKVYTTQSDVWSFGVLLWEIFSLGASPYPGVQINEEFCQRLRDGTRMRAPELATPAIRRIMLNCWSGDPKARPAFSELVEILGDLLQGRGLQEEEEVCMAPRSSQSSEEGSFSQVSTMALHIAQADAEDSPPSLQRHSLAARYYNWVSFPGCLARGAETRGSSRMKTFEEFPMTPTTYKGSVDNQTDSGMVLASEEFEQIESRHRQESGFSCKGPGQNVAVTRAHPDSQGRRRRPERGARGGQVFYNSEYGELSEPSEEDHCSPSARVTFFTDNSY

[11] = target: Serine/threonine-protein kinase haspin (Homo sapiens) (UniProt Q8TF76); experiment: Inhibition of human recombinant GSG2 at 2 uM by Eurofins kinase assay relative to control
[12] = target: Glycogen synthase kinase-3 beta (Homo sapiens) (UniProt P49841); experiment: Inhibition of human recombinant GSK3B at 2 uM by Eurofins kinase assay relative to control
[13] = tested on: Mast/stem cell growth factor receptor Kit (Homo sapiens), P10721 [D816H]; experiment: Inhibition of human recombinant GST/His tagged KIT D816H mutant expressed in insect cells at 2 uM by Eurofins kinase assay relative to control
Chain of Mast/stem cell growth factor receptor Kit (Homo sapiens), P10721 [D816H] (P10721 whole entry D816H): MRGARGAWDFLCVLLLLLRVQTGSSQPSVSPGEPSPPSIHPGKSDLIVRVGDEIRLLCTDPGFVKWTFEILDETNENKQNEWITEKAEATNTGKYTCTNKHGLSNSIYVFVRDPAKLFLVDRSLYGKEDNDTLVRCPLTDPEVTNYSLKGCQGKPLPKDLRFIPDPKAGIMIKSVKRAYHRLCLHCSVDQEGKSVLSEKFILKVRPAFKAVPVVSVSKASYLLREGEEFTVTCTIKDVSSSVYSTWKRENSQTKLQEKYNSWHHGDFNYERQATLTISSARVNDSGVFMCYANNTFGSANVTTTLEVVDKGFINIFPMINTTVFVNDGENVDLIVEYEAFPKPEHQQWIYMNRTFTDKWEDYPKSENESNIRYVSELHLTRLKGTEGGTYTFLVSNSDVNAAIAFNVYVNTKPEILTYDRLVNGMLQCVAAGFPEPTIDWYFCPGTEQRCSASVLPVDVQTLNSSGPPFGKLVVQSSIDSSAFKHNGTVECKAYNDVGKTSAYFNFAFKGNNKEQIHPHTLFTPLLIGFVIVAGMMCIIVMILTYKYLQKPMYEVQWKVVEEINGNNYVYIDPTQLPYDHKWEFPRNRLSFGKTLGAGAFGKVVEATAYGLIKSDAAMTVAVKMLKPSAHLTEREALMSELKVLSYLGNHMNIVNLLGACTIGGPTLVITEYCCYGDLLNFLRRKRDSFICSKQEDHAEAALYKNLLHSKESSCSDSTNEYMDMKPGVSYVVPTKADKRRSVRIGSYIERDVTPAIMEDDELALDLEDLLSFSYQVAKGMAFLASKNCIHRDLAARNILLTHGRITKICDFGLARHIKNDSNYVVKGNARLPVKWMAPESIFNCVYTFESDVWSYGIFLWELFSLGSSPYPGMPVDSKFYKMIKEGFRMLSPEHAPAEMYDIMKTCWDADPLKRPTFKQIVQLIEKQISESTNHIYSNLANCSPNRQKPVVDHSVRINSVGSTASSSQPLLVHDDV

[14] = target: Mitogen-activated protein kinase 8 (Homo sapiens) (UniProt P45983); experiment: Inhibition of human recombinant MAPK8 at 2 uM by Eurofins kinase assay relative to control
[15] = target: cAMP-dependent protein kinase catalytic subunit alpha (Homo sapiens) (UniProt P17612); experiment: Inhibition of human recombinant PRKACA at 2 uM by Eurofins kinase assay relative to control
[16] = target: Serine/threonine-protein kinase D1 (Homo sapiens) (UniProt Q15139); experiment: Inhibition of human recombinant PRKD1 at 2 uM by Eurofins kinase assay relative to control
[17] = target: Proto-oncogene tyrosine-protein kinase Src (Homo sapiens) (UniProt P12931); experiment: Inhibition of human recombinant SRC at 2 uM by Eurofins kinase assay relative to control
[18] = target: Serine/threonine-protein kinase 17A (Homo sapiens) (UniProt Q9UEE5); experiment: Inhibition of human STK17A at 2 uM by Eurofins kinase assay relative to control
Chain of Serine/threonine-protein kinase 17A (Homo sapiens) (Q9UEE5 whole entry): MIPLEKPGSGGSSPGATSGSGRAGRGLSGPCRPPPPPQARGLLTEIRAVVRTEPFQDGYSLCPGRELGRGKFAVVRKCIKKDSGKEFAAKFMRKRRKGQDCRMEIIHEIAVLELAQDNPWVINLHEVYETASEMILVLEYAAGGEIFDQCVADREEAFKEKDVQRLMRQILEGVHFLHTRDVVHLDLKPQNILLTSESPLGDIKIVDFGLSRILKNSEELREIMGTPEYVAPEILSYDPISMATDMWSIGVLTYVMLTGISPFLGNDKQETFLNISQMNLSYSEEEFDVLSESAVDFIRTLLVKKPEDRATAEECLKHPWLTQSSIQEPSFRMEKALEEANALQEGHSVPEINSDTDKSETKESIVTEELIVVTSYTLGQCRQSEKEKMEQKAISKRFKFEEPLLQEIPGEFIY

[19] = target: Serine/threonine-protein kinase TBK1 (Homo sapiens) (UniProt Q9UHD2); experiment: Inhibition of human TBK1 at 2 uM by Eurofins kinase assay relative to control
Chain of Serine/threonine-protein kinase TBK1 (Homo sapiens) (Q9UHD2 whole entry): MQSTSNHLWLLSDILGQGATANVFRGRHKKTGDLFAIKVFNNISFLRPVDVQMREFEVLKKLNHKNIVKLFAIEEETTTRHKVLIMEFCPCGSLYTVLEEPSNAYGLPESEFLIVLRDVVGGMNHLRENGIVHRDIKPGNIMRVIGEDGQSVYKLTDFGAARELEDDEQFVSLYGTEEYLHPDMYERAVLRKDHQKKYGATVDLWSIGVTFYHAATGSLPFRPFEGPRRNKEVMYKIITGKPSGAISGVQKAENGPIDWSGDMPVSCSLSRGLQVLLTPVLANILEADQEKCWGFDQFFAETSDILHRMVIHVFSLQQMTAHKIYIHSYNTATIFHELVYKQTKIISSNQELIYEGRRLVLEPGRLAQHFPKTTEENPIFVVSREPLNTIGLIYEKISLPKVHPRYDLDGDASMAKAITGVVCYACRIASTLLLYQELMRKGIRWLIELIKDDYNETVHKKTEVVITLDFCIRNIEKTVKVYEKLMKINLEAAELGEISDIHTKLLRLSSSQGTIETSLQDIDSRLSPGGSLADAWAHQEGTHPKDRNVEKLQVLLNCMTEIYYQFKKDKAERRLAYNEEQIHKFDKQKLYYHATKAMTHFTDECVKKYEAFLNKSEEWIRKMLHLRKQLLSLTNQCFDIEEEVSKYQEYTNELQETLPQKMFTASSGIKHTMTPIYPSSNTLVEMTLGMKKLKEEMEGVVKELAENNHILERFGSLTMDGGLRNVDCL

[20] = Upregulation of PARP cleavage in human U-937 cells by measuring signal 1 at 5 uM measured after 48 hrs by immunoblot analysis; assay type: functional
Outline: (§1)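 U937 cells exposed to compound or DMSO for 48 h, then lysed in Laemmli buffer. Lysates were run on 8–16% gradient SDS-PAGE, semi-dry blotted to PVDF and probed for PARP. Detection used IR-fluorescent secondary antibodies. The cleaved/uncleaved PARP signal ratio was obtained by densitometry. Results are representative of two independent experiments.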

[21] = Upregulation of PARP cleavage in human U-937 cells by measuring signal 1 at 10 uM measured after 48 hrs by immunoblot analysis; assay type: functional; outline: as §1
[22] = Upregulation of PARP cleavage in human U-937 cells by measuring signal 1 at 15 uM measured after 48 hrs by immunoblot analysis; assay type: functional; outline: as §1
[23] = Upregulation of PARP cleavage in human U-937 cells by measuring signal 2 at 5 uM measured after 48 hrs by immunoblot analysis; assay type: functional
Outline: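 U937 lymphoma cells grown in RPMI with 2 mM L-glutamine, 1 % pen/strep and 10 % FCS; exposed to compound or DMSO solvent control for 48 h. Total cellular proteins harvested and immunoblotted with an antibody against phosphorylated CK2-substrate motifs and for PARP. Read-out is the densitometric ratio of cleaved to uncleaved PARP signal. Representative of two independent experiments.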

[24] = target: Eukaryotic translation initiation factor 2 subunit 2 (Homo sapiens) (UniProt P20042); experiment: Inhibition of eIF2beta phosphorylation in human 786-O cells at 6 uM measured after 48 hrs by immunoblot analysis relative to control
Chain of Eukaryotic translation initiation factor 2 subunit 2 (Homo sapiens) (P20042 whole entry): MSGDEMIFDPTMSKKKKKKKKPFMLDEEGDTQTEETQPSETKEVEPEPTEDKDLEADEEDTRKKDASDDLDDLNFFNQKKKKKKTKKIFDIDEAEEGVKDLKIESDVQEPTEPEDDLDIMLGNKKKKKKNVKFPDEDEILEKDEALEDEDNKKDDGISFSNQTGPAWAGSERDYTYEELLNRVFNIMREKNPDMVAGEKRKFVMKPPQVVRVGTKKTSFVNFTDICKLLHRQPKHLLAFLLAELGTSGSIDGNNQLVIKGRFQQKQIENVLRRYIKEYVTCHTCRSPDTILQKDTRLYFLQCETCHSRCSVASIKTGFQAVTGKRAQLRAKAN

[25] = target: Eukaryotic translation initiation factor 2 subunit 2 (Homo sapiens) (UniProt P20042); experiment: Inhibition of eIF2beta phosphorylation in human 786-O cells at 8 uM measured after 48 hrs by immunoblot analysis relative to control
[26] = target: Eukaryotic translation initiation factor 2 subunit 2 (Homo sapiens) (UniProt P20042); experiment: Inhibition of eIF2beta phosphorylation in human 786-O cells at 10 uM measured after 48 hrs by immunoblot analysis relative to control

SMILES: Clc1ccc(N2CCN(c3ncnc4sc5c(c34)CCNC5)CC2)cc1.O=C(O)C(F)(F)F
- inhibition at 30 µM [1]: 102%
- Activity [2]: Dose-dependent-effect
- inhibition [3]: 0%
- inhibition [4]: 4%
- inhibition [5]: 16%
- inhibition [6]: 11%
- inhibition [7]: 21%
- inhibition [8]: 4%
- inhibition [9]: 9%
- inhibition [10]: 5%
- inhibition [11]: 5%
- inhibition [12]: 0%
- inhibition [13]: 4%
- inhibition [14]: 18%
- inhibition [15]: 6%
- inhibition [16]: 10%
- inhibition [17]: 6%
- inhibition [18]: 0%
- inhibition [19]: 4%
- Activity [20]: 72%
- Activity [21]: 89%
- Activity [22]: 96%
- Activity [23]: 17%
- inhibition [24]: 0%
- inhibition [25]: 32%
- inhibition [26]: 83%

Reference: ChEMBL document CHEMBL6096655, “Discovery of a novel, selective CK2 inhibitor class with an unusual basic scaffold” (Eur J Med Chem, 2025)
